Type in all cases: functional, cell-based
One assay deals with Col2. Put plainly: Inhibition of Col2 human colon cancer cell proliferation. The method in brief: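 Col2 human colon cancer cells grown in MEME with 10% NAA, antibiotic-antimycotic and 10% FBS at 37 °C, 5% CO2. Exponentially growing cells seeded onto compounds dissolved in DMSO and grown 3 days at 37 °C. Cells TCA-fixed, stained with 0.4% sulforhodamine B in 1% acetic acid, dye solubilized in 0.1 M Tris, A515 read. % growth computed against day-0 and DMSO-control absorbances.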

Assay [1] concerns Ishikawa. The assay can be described thus: Antiestrogenic effects in Ishikawa cells. The settings on record: Homo sapiens.
Assay [2] has as its system Ishikawa. The assay can be described thus: Inhibition of Ishikawa cell proliferation.
For assay [3], the system named is Ishikawa. Put plainly: Inhibition of antiestrogenic response in Ishikawa cells.
Setting [4] is: Homo sapiens, Ishikawa, read-out: IC50.

The structures appear in SMILES notation. ≈ marks a conversion by molar mass, not a printed value.

`CO[C@@H]1[C@@H](O)[C@H](C)O[C@@H](OC2CC[C@@]3(C)[C@H](CC[C@@H]4[C@@H]3C3OC3[C@]3(C)[C@H](C5=CC(=O)OC5)CC[C@]43O)C2)[C@@H]1O` (stereo in doubt; 2): the IC50 in the assay on Col2 was at most 5 µg/mL; in the assay on Ishikawa [1], at most 5 µg/mL; in the assay on Ishikawa [2] (setting [4]) it was 0.02 µg/mL (≈ 0.0365 µM); in the assay with Ishikawa [3] (setting [4]) it was 0.008 µg/mL (≈ 0.0146 µM).

With `COc1cc(C[C@H]2COC(c3ccc(O)c(OC)c3)[C@@]2(O)CO)ccc1O` (stereo partly drawn), the IC50 in the assay with Col2 and in the assay on Ishikawa [1] was above 10 µg/mL in each case.

As to `CO[C@@H]1[C@@H](O)[C@H](C)O[C@@H](OC2CC[C@@]3(C)[C@H](CC[C@@H]4[C@@H]3C3OC3[C@]3(C)[C@H](C5=CC(=O)OC5)CC[C@]43O)C2)[C@@H]1O` (stereo in doubt; 1), the IC50 in the assay with Ishikawa [2] (ishikawa) came out at 0.015 µg/mL (≈ 0.0273 µM); in the assay with Ishikawa [3] (ishikawa) it was 0.0042 µg/mL (≈ 0.00765 µM).

One may read the IC50 as the concentration needed to halve the response being measured.

Source of the values: ChEMBL document CHEMBL1133040, “Activity-guided isolation of constituents of Cerbera manghas with antiproliferative and antiestrogenic activities” (Bioorg Med Chem Lett, 2000).
